We go through 1 molecule from ChEMBL document CHEMBL1124112, “Indoline analogues of idazoxan: potent alpha 2-antagonists and alpha 1-agonists” (J Med Chem, 1988).

Test [1] concerns the target Adrenergic receptor alpha-2 (Rattus norvegicus) (UniProt P22086+P19328+P22909). As to the kind of experiment: Antagonist potency towards alpha-2 adrenergic receptor determined as the dose required to produce a two fold shift of the dose-response curve to UK-14304 on the twitch response of the vas deferens (in vitro);AG- agonist. It counts as functional, tissue-based. Particulars: filed as agonist.

The target in test [2] is Adrenergic receptor alpha-1 (Rattus norvegicus) (UniProt P15823+P23944+P43140). In words: Agonism at alpha-1 adrenergic receptor, determined as the dose required to produce a two fold shift of the cirazoline on diastolic blood pressure. The format is functional, tissue-based. Particulars: Artery.
For test [3], the target named is T1, Adrenergic receptor alpha-1 (Rattus norvegicus, UniProt P15823+P23944+P43140).
T1 sequence (P15823 whole entry): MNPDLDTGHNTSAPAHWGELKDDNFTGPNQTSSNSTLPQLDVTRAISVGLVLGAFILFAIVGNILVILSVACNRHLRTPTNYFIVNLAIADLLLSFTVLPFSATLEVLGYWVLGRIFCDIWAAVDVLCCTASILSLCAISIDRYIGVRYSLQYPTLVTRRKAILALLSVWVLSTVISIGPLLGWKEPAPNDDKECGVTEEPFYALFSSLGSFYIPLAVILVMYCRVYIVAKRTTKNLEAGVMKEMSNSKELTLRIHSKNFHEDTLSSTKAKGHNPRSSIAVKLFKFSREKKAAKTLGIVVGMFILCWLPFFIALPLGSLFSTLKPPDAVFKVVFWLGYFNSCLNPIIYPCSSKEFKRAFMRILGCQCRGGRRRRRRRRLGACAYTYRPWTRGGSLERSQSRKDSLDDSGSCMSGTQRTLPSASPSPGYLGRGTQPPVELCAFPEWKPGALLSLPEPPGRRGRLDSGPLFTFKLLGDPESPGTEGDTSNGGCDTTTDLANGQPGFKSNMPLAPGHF
T1 sequence (P23944 whole entry): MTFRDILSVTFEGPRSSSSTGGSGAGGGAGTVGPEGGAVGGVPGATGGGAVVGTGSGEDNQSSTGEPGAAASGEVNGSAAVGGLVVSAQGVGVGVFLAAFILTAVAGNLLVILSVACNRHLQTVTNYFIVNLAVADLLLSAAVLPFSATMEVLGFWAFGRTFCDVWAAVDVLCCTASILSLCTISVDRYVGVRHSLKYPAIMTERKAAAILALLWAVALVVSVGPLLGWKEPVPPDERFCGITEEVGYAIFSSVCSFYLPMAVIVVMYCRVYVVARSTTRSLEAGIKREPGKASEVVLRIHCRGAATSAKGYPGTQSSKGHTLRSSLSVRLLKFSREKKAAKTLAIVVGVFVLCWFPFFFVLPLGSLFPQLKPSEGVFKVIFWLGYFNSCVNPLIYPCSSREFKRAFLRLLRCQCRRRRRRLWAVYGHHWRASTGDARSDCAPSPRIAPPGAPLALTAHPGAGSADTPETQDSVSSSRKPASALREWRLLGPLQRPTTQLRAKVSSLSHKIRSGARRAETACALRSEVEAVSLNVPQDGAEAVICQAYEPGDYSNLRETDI
T1 sequence (P43140 whole entry): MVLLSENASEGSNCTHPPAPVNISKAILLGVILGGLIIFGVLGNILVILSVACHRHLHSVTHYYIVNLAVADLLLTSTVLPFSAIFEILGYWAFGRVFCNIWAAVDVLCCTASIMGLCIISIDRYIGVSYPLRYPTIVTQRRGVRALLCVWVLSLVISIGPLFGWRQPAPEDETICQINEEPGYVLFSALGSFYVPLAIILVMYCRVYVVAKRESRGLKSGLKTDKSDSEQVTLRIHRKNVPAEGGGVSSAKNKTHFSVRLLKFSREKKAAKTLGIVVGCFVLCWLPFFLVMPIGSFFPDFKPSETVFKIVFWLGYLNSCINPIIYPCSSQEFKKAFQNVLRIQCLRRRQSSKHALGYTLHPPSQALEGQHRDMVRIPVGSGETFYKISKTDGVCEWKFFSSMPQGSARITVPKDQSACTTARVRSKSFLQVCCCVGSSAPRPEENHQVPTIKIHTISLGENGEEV
In words: Inhibition of saturable binding of [3H]prazosin to alpha-1 adrenergic receptor in rat cerebral cortical membranes. The format is cell membranes, Membrane. A digest of the protocol:
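Rat cerebral cortical membranes were used as the α1 site source and labelled with [³H]prazosin. Compounds displaced saturable binding. Ki (nM) was defined as the concentration inhibiting saturable binding by 50%.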

Test [4] relates to Rattus norvegicus. As to the kind of experiment: In vivo ED40 is the raising diastolic blood pressure by 40 mm Hg in pithed rats. (postjunctional). Particulars: Artery. The format is functional. A digest of the protocol: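 Pithed rats, compound given iv in cumulative doses. ED40 is the dose (μg/kg) raising diastolic blood pressure by 40 mmHg. Separate groups of rats (n = 4-6).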

The test system of test [5] is Rattus norvegicus. In words: In vivo antagonist dose producing two fold shift of cirazoline in pithed rats. (postjunctional). It counts as functional. A digest of the protocol: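 Pithed rats, separate groups (n = 4-6). Cirazoline cumulative dose-response on diastolic blood pressure (postjunctional α1) was recorded with and without antagonist given iv. The antagonist dose (μg/kg, iv) giving a twofold rightward shift of the cirazoline curve was reported as DR2.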

Test [6] relates to Rattus norvegicus. In words: In vivo antagonist dose producing two fold shift of UK-14,304 in pithed rats. (prejunctional).
Test [7] deals with Adrenergic receptor alpha-2 (Rattus norvegicus). In words: Agonism at alpha-2 adrenergic receptor, determined as dose required to produce a two fold shift of the cumulative dose-response curve to UK-14304 on the twitch response in rat vas deferens.

Consider `c1ccc(CN2c3ccccc3CC2C2=NCCN2)cc1` (configuration not stated), for which, in test [1], the Prejunctional antagonist potency entry is “Agonist”. For the same molecule, in test [2], the Postjunctional agonist potency is 0. Moreover, in test [3], the Ki (usually the equilibrium dissociation constant of an inhibitor or competing ligand from its target) is reported as 17.5 nM. The ED40 in test [4] was 0.308 mg/kg. Besides, the DR2 in test [5] worked out at 0.0543 mg/kg; in test [6], 0.0087 mg/kg. Moreover, the Prejunctional agonist potency in test [7] came to 0.02.
